According to ChEMBL document CHEMBL1122839, “Synthesis and antidiarrheal activity of N-(aminoiminomethyl)-1H-pyrrole-1-acetamides related to guanfacine” (1985):
Several values for one entry are separate records, joined by “and”; a condition that tells them apart may be missing. Equal values may be shown once. Activity calls are given as the source filed them. The rule behind the calls is not given here.

Columns and labels:
Rattus norvegicus [1] = test: Percent inhibition of caster oil induced diarrhea in rats at a dose of 30 mg/kg peroral administration after 2 hours; type: functional; conditions: route oral
Rattus norvegicus [2] = test: Percent inhibition of caster oil induced diarrhea in rats at a dose of 30 mg/kg peroral administration after 6 hours; NS=Not significant; type: functional, organism-based; set-up: dose 30 mg/kg
Rattus norvegicus [3] = test: Cardiovascular activity in normotensive rats after oral administration of 30 mg/kg after 1 hr; type: functional
In short: (§1)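 Female normotensive rats with left carotid artery cannulae implanted under anaesthesia; dosed orally the next day in 0.5% hydroxymethylcellulose/0.9% saline (10 mL/kg) or vehicle alone. Systolic blood pressure taken by pressure transducer before dosing and at 1, 2, 4, 6 h; heart rate from tachometer triggered by pressure signal. Mean values; significance versus predose.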

Rattus norvegicus [4] = test: Cardiovascular activity in normotensive rats after oral administration of 30 mg/kg after 6 hr; type: functional
In short: (§2)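 Female normotensive rats with left carotid artery cannulae placed under anaesthesia. The next day they received the test substance orally in 0.5% hydroxymethylcellulose/0.9% saline (10 mL/kg), or vehicle alone. Systolic blood pressure was measured from the cannula, and heart rate from the pressure-triggered tachometer, predose and at 1, 2, 4 and 6 h. Values are means; significance was judged against predose values.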

Rattus norvegicus [5] = test: Cardiovascular activity in normotensive rats at a dose of 30 mg/kg oral administration after 4 hr; type: functional; in short: as §2
Rattus norvegicus [6] = test: Cardiovascular activity in normotensive rats at a dose of 30 mg/kg oral administration after 1 hr; type: functional; in short: as §2
Rattus norvegicus [7] = test: Cardiovascular activity in normotensive rats at a dose of 30 mg/kg oral administration after 2 hr; type: functional; in short: as §2
Rattus norvegicus [8] = test: Cardiovascular activity in normotensive rats at a dose of 30 mg/kg oral administration after 6 hr; type: functional; in short: as §2
Rattus norvegicus [9] = test: Percent inhibition of caster oil induced diarrhea in rats at a dose of 30 mg/kg peroral administration after 6 hours; type: functional; conditions: for inhibition in vivo at 30 mg/kg: Rattus norvegicus, 6 h
Rattus norvegicus [10] = test: Cardiovascular activity in normotensive rats after oral administration of 30 mg/kg after 4 hr; type: functional; in short: as §2
Rattus norvegicus [11] = test: Percent inhibition of caster oil induced diarrhea in rats at a dose of 10 mg/kg peroral administration after 2 hours; type: functional; conditions: route oral
Rattus norvegicus [12] = test: Cardiovascular activity in normotensive rats after oral administration of 30 mg/kg after 2 hr; type: functional; in short: as §2
Rattus norvegicus [13] = test: Percent inhibition of caster oil induced diarrhea in rats at a dose of 10 mg/kg peroral administration after 6 hours; type: functional; conditions: for Inhibition: 10 mg/kg; for inhibition in vivo at 10 mg/kg: Rattus norvegicus, 6 h
Rattus norvegicus [14] = test: Percent inhibition of caster oil induced diarrhea in rats at a dose of 30 mg/kg peroral administration after 2 hours; NS=Not significant; type: functional, organism-based; set-up: dose 30 mg/kg
Rattus norvegicus [15] = test: The compound was tested for cardiovascular activity in normotensive rats after oral administration of 30 mg/kg after 1 hr; type: functional, Heart; in short: as §2
Rattus norvegicus [16] = test: Percent inhibition of caster oil induced diarrhea in rats at a dose of 1 mg/kg peroral administration after 2 hours; type: functional; conditions: route oral
Rattus norvegicus [17] = test: Percent inhibition of caster oil induced diarrhea in rats at a dose of 3 mg/kg peroral administration after 2 hours; type: functional; conditions: route oral
Rattus norvegicus [18] = test: Percent inhibition of caster oil induced diarrhea in rats at a dose of 1 mg/kg peroral administration after 6 hours; NS=Not significant; type: functional, organism-based; set-up: dose 1 mg/kg
Rattus norvegicus [19] = test: Percent inhibition of caster oil induced diarrhea in rats at a dose of 3 mg/kg peroral administration after 6 hours; NS=Not significant; type: functional, organism-based; set-up: dose 3 mg/kg
Rattus norvegicus [20] = test: Percent inhibition of caster oil induced diarrhea in rats at a dose of 3 mg/kg peroral administration after 6 hr; NS=Not significant; type: functional, organism-based; set-up: dose 3 mg/kg
Rattus norvegicus [21] = test: Percent inhibition of caster oil induced diarrhea in rats at a dose of 1 mg/kg peroral administration after 2 hours; NS=Not significant; type: functional, organism-based; set-up: dose 1 mg/kg
Rattus norvegicus [22] = test: Percent inhibition of caster oil induced diarrhea in rats at a dose of 1 mg/kg peroral administration after 6 hr; NS=Not significant; type: functional, organism-based; set-up: dose 1 mg/kg
Rattus norvegicus [23] = test: Percent inhibition of caster oil induced diarrhea in rats at a dose of 1 mg/kg peroral administration after 2 hr; type: functional; conditions: route oral
Rattus norvegicus [24] = test: Percent inhibition of caster oil induced diarrhea in rats at a dose of 1 mg/kg peroral administration after 6 hr; type: functional; conditions: route oral
Rattus norvegicus [25] = test: Percent inhibition of caster oil induced diarrhea in rats after 2 hours at 3 mg/kg of dose after peroral administration; type: functional; conditions: route oral
Rattus norvegicus [26] = test: Percent inhibition of caster oil induced diarrhea in rats after 2 hours at 1 mg/kg of dose after peroral administration; NS=Not significant; type: functional, organism-based; set-up: dose 1 mg/kg
Rattus norvegicus [27] = test: Percent inhibition of caster oil induced diarrhea in rats after 6 hours at 3 mg/kg of dose after peroral administration; NS=Not significant; type: functional, organism-based; set-up: dose 3 mg/kg
Rattus norvegicus [28] = test: Percent inhibition of caster oil induced diarrhea in rats after 6 hours at 1 mg/kg of dose after peroral administration; NS=Not significant; type: functional, organism-based; set-up: dose 1 mg/kg
Rattus norvegicus [29] = test: Percent inhibition of caster oil induced diarrhea in rats at a dose of 3 mg/kg peroral administration after 2 hr; type: functional; conditions: route oral
In short: (§3)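 Male rats housed singly on wide-mesh grids, food-deprived overnight, water free; groups of six dosed orally in 0.3% hydroxymethylcellulose/0.9% saline (10 mL/kg) or vehicle. Castor oil 1 mL orally 1 h later. Feces collected on preweighed papers and weighed at 2 and 6 h after castor oil; output expressed as percentage of vehicle group.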

Rattus norvegicus [30] = test: Percent inhibition of caster oil induced diarrhea in rats at a dose of 3 mg/kg peroral administration after 6 hr; type: functional; conditions: route oral; in short: as §3
Rattus norvegicus [31] = test: Cardiovascular activity in normotensive rats after oral administration of 30 mg/kg aof the compound after 1 hr; type: functional; in short: as §1

CC1C=C[C@@H](C)N1CC(=O)NC1=NCCN1 (stereo partly specified)
inhibition in vivo at 30 mg/kg (Rattus norvegicus [1]): 35%
inhibition (Rattus norvegicus [2]): inactive

C/N=C(\N)NC(=O)CN1C(C)C=C[C@H]1C (stereo partly specified)
inhibition in vivo at 30 mg/kg (Rattus norvegicus [1]): 88%
inhibition (Rattus norvegicus [2]): inactive

Cc1ccc(C)n1CC(=O)N=C(N)N.Cl
Systolic blood pressure (Rattus norvegicus [3]): 193 mmHg
inhibition in vivo at 30 mg/kg (Rattus norvegicus [1]): 96%
Systolic blood pressure (Rattus norvegicus [4]): 138 mmHg
Heart rate (Rattus norvegicus [5]): 218 beats min-1
Heart rate (Rattus norvegicus [6]): 175 beats min-1
Heart rate (Rattus norvegicus [7]): 218 beats min-1
Heart rate (Rattus norvegicus [8]): 242 beats min-1
inhibition in vivo at 30 mg/kg (Rattus norvegicus [9]; po): 96%
Systolic blood pressure (Rattus norvegicus [10]): 163 mmHg
inhibition in vivo at 10 mg/kg (Rattus norvegicus [11]): 100%
Systolic blood pressure (Rattus norvegicus [12]): 159 mmHg
Inhibition (Rattus norvegicus [13]; route oral): 75% and 97%

CC1C=C[C@@H](C)N1C(=O)C(=O)N=C(N)N (stereo partly specified)
inhibition (Rattus norvegicus [14]): inactive
inhibition (Rattus norvegicus [2]): inactive

CC1C=C[C@@H](C)N1C(C)C(=O)N=C(N)N (stereo partly specified)
inhibition (Rattus norvegicus [14]): inactive
inhibition (Rattus norvegicus [2]): inactive

CC1C=C[C@@H](C)N1CCC(=O)N=C(N)N (stereo partly specified)
inhibition (Rattus norvegicus [14]): inactive
inhibition (Rattus norvegicus [2]): inactive

CC1C=C[C@@H](C)N1CCN=C(N)N (stereo partly specified)
inhibition (Rattus norvegicus [14]): inactive
inhibition (Rattus norvegicus [2]): inactive

CC1CC[C@@H](C)N1CC(=O)N=C(N)N (stereo partly specified)
inhibition (Rattus norvegicus [14]): inactive
inhibition (Rattus norvegicus [2]): inactive

CC1C=C[C@@H](C)N1CC(=O)N=C(N)N.Cl.Cl (stereo in doubt; 2)
Systolic blood pressure (Rattus norvegicus [3]): 133 mmHg
Heart rate (Rattus norvegicus [15]): 395 beats min-1
inhibition in vivo at 30 mg/kg (Rattus norvegicus [1]): 100%
Heart rate (Rattus norvegicus [4]): 443 beats min-1
Systolic blood pressure (Rattus norvegicus [4]): 134 mmHg
inhibition in vivo at 1 mg/kg (Rattus norvegicus [16]): 92%
inhibition in vivo at 3 mg/kg (Rattus norvegicus [17]): 100%
inhibition in vivo at 30 mg/kg (Rattus norvegicus [9]; po): 99%
Heart rate (Rattus norvegicus [10]): 418 beats min-1
Systolic blood pressure (Rattus norvegicus [10]): 133 mmHg
inhibition in vivo at 10 mg/kg (Rattus norvegicus [11]): 100%
Heart rate (Rattus norvegicus [12]): 373 beats min-1
Systolic blood pressure (Rattus norvegicus [12]): 137 mmHg
Inhibition (Rattus norvegicus [13]; route oral): 86%

CC1C=C[C@@H](C)N1CC(=O)N=C(N)N (stereo in doubt; 2)
inhibition (Rattus norvegicus [18]): inactive
inhibition (Rattus norvegicus [19]): Not siginificant

CC1C=C[C@@H](C)N1CC(=O)N=C(N)N.Cl.Cl (stereo in doubt; 10)
inhibition in vivo at 3 mg/kg (Rattus norvegicus [17]): 100%
Inhibition (Rattus norvegicus [13]; route oral): 52%

CC1C=C[C@@H](C)N1CC(=O)N=C(N)N (stereo in doubt; 10)
inhibition (Rattus norvegicus [20]): inactive
inhibition (Rattus norvegicus [21]): inactive
inhibition (Rattus norvegicus [22]): inactive

CC1C=C[C@@H](C)N1CC(=O)N=C(N)N.Cl.Cl (stereo in doubt; 11)
inhibition in vivo at 1 mg/kg (Rattus norvegicus [23]): 100%
inhibition in vivo at 1 mg/kg (Rattus norvegicus [24]): 46%
Inhibition (Rattus norvegicus [9]; route oral, 30 mg/kg): 100%
Inhibition (Rattus norvegicus [13]; route oral): 45%

CNC(=N)NC(=O)Nc1c(C)cccc1C [LIDAMIDINE]
inhibition in vivo at 3 mg/kg (Rattus norvegicus [25]): 100%
Heart rate (Rattus norvegicus [3]): 263 beats min-1
Systolic blood pressure (Rattus norvegicus [3]): 123 mmHg
inhibition (Rattus norvegicus [26]): inactive
inhibition (Rattus norvegicus [27]): inactive
inhibition in vivo at 30 mg/kg (Rattus norvegicus [1]): 100%
Heart rate (Rattus norvegicus [4]): 298 beats min-1
Systolic blood pressure (Rattus norvegicus [4]): 131 mmHg
inhibition (Rattus norvegicus [28]): inactive
inhibition in vivo at 30 mg/kg (Rattus norvegicus [9]; po): 100%
Heart rate (Rattus norvegicus [10]): 261 beats min-1
Systolic blood pressure (Rattus norvegicus [10]): 126 mmHg
inhibition in vivo at 10 mg/kg (Rattus norvegicus [11]): 100%
Heart rate (Rattus norvegicus [12]): 241 beats min-1
Systolic blood pressure (Rattus norvegicus [12]): 132 mmHg
inhibition in vivo at 10 mg/kg (Rattus norvegicus [13]; po): 68%

CN(C)C(=O)C(CCN1CCC(O)(c2ccc(Cl)cc2)CC1)(c1ccccc1)c1ccccc1 [LOPERAMIDE]
Heart rate (Rattus norvegicus [3]): 278 beats min-1
inhibition in vivo at 30 mg/kg (Rattus norvegicus [1]): 98%
inhibition in vivo at 3 mg/kg (Rattus norvegicus [29]): 96%
Heart rate (Rattus norvegicus [4]): 360 beats min-1
Systolic blood pressure (Rattus norvegicus [4]): 125 mmHg
inhibition in vivo at 3 mg/kg (Rattus norvegicus [30]): 77%
inhibition in vivo at 30 mg/kg (Rattus norvegicus [9]; route oral): 97%
Heart rate (Rattus norvegicus [10]): 324 beats min-1
Systolic blood pressure (Rattus norvegicus [10]): 124 mmHg
inhibition in vivo at 10 mg/kg (Rattus norvegicus [11]): 100%
Heart rate (Rattus norvegicus [12]): 290 beats min-1
Systolic blood pressure (Rattus norvegicus [12]): 117 mmHg
Systolic blood pressure (Rattus norvegicus [31]): 119 mmHg
inhibition in vivo at 10 mg/kg (Rattus norvegicus [13]; route oral): 99%
